# Calls of active or inactive are those of the source. No cut-off for these calls is given here.
# Assays:
# [1] = molecular target: Runt-related transcription factor 2 (Mus musculus) (UniProt Q08775); assay: Upregulation of Runx2 transcriptional activity in mouse MC3T3-E1 cells transfected with p6OSE2-luc at 100 uM incubated for 48 hrs by firefly luciferase reporter gene assay relative to control; type: cell-based; settings: filed as activator
# In short: (§1)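 MC3T3-E1 cells reverse-transfected in suspension with p6OSE2-luc (Runx2-responsive reporter), 100 ng DNA per well, 10^5 cells/ml in α-MEM with 10% FBS, 37 °C in CO2. After 24 h the medium was replaced with complete medium containing compound, with lovastatin as positive control. Firefly luciferase read after a further 48 h as relative luminescence units. Significance by Dunnett's test.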
# Rattus norvegicus [2] = assay: Antiosteoporotic activity in Sprague-Dawley rat model of OVX-induced bone loss assessed as increase in number of trabeculae at 30 mg/kg, ig administered for 3 months with 1 day break after 6 consecutive days administration; type: functional, organism-based
# In short: (§2)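 Female SD rats given bilateral ovariectomy (sham: fat tissue removed instead), adapted 1 week beforehand; dosing began on postoperative day 10, n = 10 per group. Test drugs as 3 mg/mL suspension by gavage; raloxifene hydrochloride at 0.5 mg/mL. Controls got water. Tetracycline 30 mg/kg ip 16 and 3 days before euthanasia. Tibia stained sections give trabecular morphology and TBV%. BMD of L4-6 measured by densitometry under pentobarbital 45 mg/kg anaesthesia. Reported as mean ± SD.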
# Rattus norvegicus [3] = assay: Antiosteoporotic activity in Sprague-Dawley rat model of OVX-induced bone loss assessed as increase in thickness of trabeculae at 30 mg/kg, ig administered for 3 months with 1 day break after 6 consecutive days administration; type: functional, organism-based; in short: as §2
# Rattus norvegicus [4] = assay: Antiosteoporotic activity in Sprague-Dawley rat model of OVX-induced bone loss assessed as narrowed gap between trabeculae at 30 mg/kg, ig administered for 3 months with 1 day break after 6 consecutive days administration; type: functional, organism-based; in short: as §2
# Rattus norvegicus [5] = assay: Antiosteoporotic activity in Sprague-Dawley rat model of OVX-induced bone loss assessed as increase in trabecular bone volume at 30 mg/kg, ig administered for 3 months with 1 day break after 6 consecutive days administration; type: functional, organism-based; in short: as §2
# Rattus norvegicus [6] = assay: Antiosteoporotic activity in Sprague-Dawley rat model of OVX-induced bone loss assessed as increase in trabecular bone mineral density at 30 mg/kg, ig administered for 3 months with 1 day break after 6 consecutive days administration; type: functional, organism-based; in short: as §2
# Danio rerio [7] = organism: Danio rerio; assay: (§3) Antiosteoporotic activity in Zebra fish model of dexamethasone-induced bone loss assessed as increase in bone mineralization at 1 to 25 uM 6hpf embryo treated for 72 hrs with dexamethasone followed by incubation with drug and measured after 6 days post-fertilization by alizarin dye based imaging analysis; type: functional, organism-based; settings: dose 1-25 µM, time 3.0 day
# In short: (§4)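 AB-line zebrafish embryos at 6 hpf held in dexamethasone solution for 72 h, then exposed to drug, and cultured to 6 dpf. Larvae stained with alizarin red, rehydrated, decolorised and photographed. Stained area and integrated optical density were summed over the left-flank branchial bones: cleithrum, compass, opercle and branchiostegal rays. Values expressed relative to untreated controls set at 1.00.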
# Danio rerio [8] = organism: Danio rerio; assay: as §3, with “by measuring increase in integrated optical density” for “at 1 to 25 uM”; type: functional, organism-based; settings: dose 1-25 µM, time 3.0 day; in short: as §4
# Danio rerio [9] = organism: Danio rerio; assay: Antiosteoporotic activity in Zebra fish model of dexamethasone-induced bone loss assessed as increase in BMP-2 expression at 1 uM incubated for 24 hrs in presence of dexamethasone by Western blot analysis; type: functional, organism-based
# In short: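 Protein extracts were prepared from untreated, dexamethasone-treated and drug-treated (1 µM, 24 h) zebrafish, and BMP-2 protein was then assessed.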
# [10] = Toxicity in BALB/c mouse assessed as muscle spasm at 50 to 100 mg/kg, ig administered for 14 days; type: organism-based; settings: in vivo, po, 336 h, dose 50-100 mg/kg, time 14 day
# In short: (§5)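 BALB/c mice, 10 per group, gavaged daily for 14 days at 50 or 100 mg/kg; blank control group included. Hair, behaviour and neurological signs (fremitus, convulsion, spasm, gait disturbance) were observed. At day 14, mice were weighed and given routine blood tests and serum biochemistry (ALT, AST, urea, creatinine; n = 10). Liver and kidney were examined on paraffin-embedded histology sections.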
# [11] = Toxicity in BALB/c mouse assessed as convulsion at 50 to 100 mg/kg, ig administered for 14 days; type: organism-based; settings: in vivo, po, 336 h, dose 50-100 mg/kg, time 14 day; in short: as §5
# [12] = Toxicity in BALB/c mouse assessed as fremitus at 50 to 100 mg/kg, ig administered for 14 days; type: organism-based; settings: in vivo, po, 336 h, dose 50-100 mg/kg, time 14 day; in short: as §5
# [13] = Toxicity in BALB/c mouse assessed as effect on body weight at 50 to 100 mg/kg, ig administered for 14 days; type: organism-based; settings: in vivo, po, 336 h, dose 50-100 mg/kg, time 14 day; in short: as §5
# [14] = Toxicity in BALB/c mouse assessed as effect on hair at 50 to 100 mg/kg, ig administered for 14 days; type: organism-based; settings: in vivo, po, 336 h, dose 50-100 mg/kg, time 14 day; in short: as §5
# [15] = Solubility in PBS buffer at pH 7.4 assessed as precipitation of compound at 10000 nM; type: physicochemical; settings: pH 7.4, 10 µM
# [16] = Solubility in PBS buffer at pH 7.4 assessed as precipitation of compound at 5000 nM; type: physicochemical; settings: pH 7.4, 5 µM
# [17] = Solubility in PBS buffer at pH 7.4 assessed as precipitation of compound at 2500 nM; type: physicochemical; settings: pH 7.4, 2.5 µM
# [18] = Solubility in PBS buffer at pH 7.4 assessed as precipitation of compound at 625 nM; type: physicochemical; settings: pH 7.4, 0.625 µM
# [19] = Solubility in PBS buffer at pH 7.4 assessed as precipitation of compound at 312.5 nM; type: physicochemical; settings: pH 7.4, 0.3125 µM
# [20] = Solubility in PBS buffer at pH 7.4 assessed as precipitation of compound at 156.25 nM; type: physicochemical; settings: pH 7.4, 0.15625 µM
# [21] = Apparent permeability across apical to basolateral side in human Caco-2 cells at 10 uM incubated for 2 hrs LC-MS/MS analysis; type: ADME, cell-based; settings: Caco-2
# In short: (§6)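 Caco-2 monolayers, apical to basolateral direction. Plates preincubated 30 min at 37 °C, then exposed to 10 µM compound for 2 h at 37 °C without shaking. Donor and receiver samples were quenched, centrifuged and measured by LC/MS/MS, in duplicate. Papp calculated from receiver concentration, area and time. Monolayer integrity checked by TEER and by Lucifer yellow leakage (30 min, 37 °C, ex 485/em 530 nm).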
# [22] = Permeability across apical to basolateral side in human Caco-2 cells assessed as transepithelial electrical resistance at 10 uM incubated for 2 hrs LC-MS/MS analysis; type: ADME, cell-based; settings: caco-2, 2 h; in short: as §6
# [23] = Permeability across apical to basolateral side in human Caco-2 cells assessed as […] yellow leakage at 10 uM incubated for 2 hrs LC-MS/MS analysis; type: ADME, cell-based; settings: caco-2, 2 h; in short: as §6
# [24] = Toxicity in BALB/c mouse assessed as gait disturbance at 50 to 100 mg/kg, ig administered for 14 days; type: organism-based; settings: in vivo, po, 336 h, dose 50-100 mg/kg, time 14 day; in short: as §5
# [25] = Toxicity in BALB/c mouse assessed as effect on behavioral change at 50 to 100 mg/kg, ig administered for 14 days; type: organism-based; settings: in vivo, po, 336 h, dose 50-100 mg/kg, time 14 day; in short: as §5
# [26] = Toxicity in BALB/c mouse assessed as hepatocyte nucleus mitosis at 50 to 100 mg/kg, ig administered for 14 days; type: organism-based; settings: in vivo, po, 336 h, dose 50-100 mg/kg, time 14 day; in short: as §5
# [27] = Toxicity in BALB/c mouse assessed as effect on liver megakaryocyte at 50 to 100 mg/kg, ig administered for 14 days; type: organism-based; settings: in vivo, po, 336 h, dose 50-100 mg/kg, time 14 day; in short: as §5
# [28] = Toxicity in BALB/c mouse assessed as inflammatory infiltration in liver at 50 to 100 mg/kg, ig administered for 14 days; type: organism-based; settings: in vivo, po, 336 h, dose 50-100 mg/kg, time 14 day; in short: as §5
# [29] = Toxicity in BALB/c mouse assessed as hepatocyte necrotic foci at 50 to 100 mg/kg, ig administered for 14 days; type: organism-based; settings: in vivo, po, 336 h, dose 50-100 mg/kg, time 14 day; in short: as §5
# [30] = Toxicity in BALB/c mouse assessed as necrosis in renal tubular epithelial cells at 50 to 100 mg/kg, ig administered for 14 days; type: organism-based; settings: in vivo, po, 336 h, dose 50-100 mg/kg, time 14 day
# In short: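 BALB/c mice, 10 per group: untreated blank group plus low (50 mg/kg) and high (100 mg/kg) dose groups, intragastric once daily for 14 days. Hair, behaviour and neurological signs monitored throughout. At day 14 mice were weighed and dissected. Kidney and liver tissue was fixed in 3 mm pieces, dehydrated through graded alcohol, cleared in xylene, embedded in paraffin, sectioned and examined histopathologically.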
# [31] = Hepatotoxicity in BALB/c mouse assessed as effect on serum ALT level at 50 to 100 mg/kg, ig administered for 14 days; type: toxicity, organism-based; settings: in vivo, po, 336 h, dose 50-100 mg/kg, time 14 day; in short: as §5
# [32] = Hepatotoxicity in BALB/c mouse assessed as effect on serum AST level at 50 to 100 mg/kg, ig administered for 14 days; type: toxicity, organism-based; settings: in vivo, po, 336 h, dose 50-100 mg/kg, time 14 day; in short: as §5
# [33] = Renal toxicity in BALB/c mouse assessed as effect on serum urea level at 50 to 100 mg/kg, ig administered for 14 days; type: organism-based; settings: in vivo, po, 336 h, dose 50-100 mg/kg, time 14 day; in short: as §5
# [34] = Renal toxicity in BALB/c mouse assessed as effect on serum creatinine level at 50 to 100 mg/kg, ig administered for 14 days; type: organism-based; settings: in vivo, po, 336 h, dose 50-100 mg/kg, time 14 day; in short: as §5
# Rattus norvegicus [35] = assay: Antiosteoporotic activity in Sprague-Dawley rat model of OVX-induced bone loss assessed as increase in number of trabeculae at 5 mg/kg, ig administered for 3 months with 1 day break after 6 consecutive days administration; type: functional, organism-based; in short: as §2
# Rattus norvegicus [36] = assay: Antiosteoporotic activity in Sprague-Dawley rat model of OVX-induced bone loss assessed as increase in thickness of trabeculae at 5 mg/kg, ig administered for 3 months with 1 day break after 6 consecutive days administration; type: functional, organism-based; in short: as §2
# Rattus norvegicus [37] = assay: Antiosteoporotic activity in Sprague-Dawley rat model of OVX-induced bone loss assessed as narrowed gap between trabeculae at 5 mg/kg, ig administered for 3 months with 1 day break after 6 consecutive days administration; type: functional, organism-based; in short: as §2
# Rattus norvegicus [38] = assay: Antiosteoporotic activity in Sprague-Dawley rat model of OVX-induced bone loss assessed as increase in trabecular bone volume at 5 mg/kg, ig administered for 3 months with 1 day break after 6 consecutive days administration; type: functional, organism-based; in short: as §2
# Rattus norvegicus [39] = assay: Antiosteoporotic activity in Sprague-Dawley rat model of OVX-induced bone loss assessed as increase in trabecular bone mineral density at 5 mg/kg, ig administered for 3 months with 1 day break after 6 consecutive days administration; type: functional, organism-based; in short: as §2
# [40] = molecular target: Runt-related transcription factor 2 (Mus musculus) (UniProt Q08775); assay: Upregulation of Runx2 transcriptional activity in mouse MC3T3-E1 cells transfected with p6OSE2-luc at 10 uM incubated for 48 hrs by firefly luciferase reporter gene assay relative to control; type: cell-based; settings: filed as activator; in short: as §1
# MC3T3-E1 = assay: Cytotoxicity against mouse MC3T3-E1 cells at 100 uM; type: cell-based; settings: mc3t3-e1, 100 µM
# Chain of Runt-related transcription factor 2 (Mus musculus) (Q08775 whole entry): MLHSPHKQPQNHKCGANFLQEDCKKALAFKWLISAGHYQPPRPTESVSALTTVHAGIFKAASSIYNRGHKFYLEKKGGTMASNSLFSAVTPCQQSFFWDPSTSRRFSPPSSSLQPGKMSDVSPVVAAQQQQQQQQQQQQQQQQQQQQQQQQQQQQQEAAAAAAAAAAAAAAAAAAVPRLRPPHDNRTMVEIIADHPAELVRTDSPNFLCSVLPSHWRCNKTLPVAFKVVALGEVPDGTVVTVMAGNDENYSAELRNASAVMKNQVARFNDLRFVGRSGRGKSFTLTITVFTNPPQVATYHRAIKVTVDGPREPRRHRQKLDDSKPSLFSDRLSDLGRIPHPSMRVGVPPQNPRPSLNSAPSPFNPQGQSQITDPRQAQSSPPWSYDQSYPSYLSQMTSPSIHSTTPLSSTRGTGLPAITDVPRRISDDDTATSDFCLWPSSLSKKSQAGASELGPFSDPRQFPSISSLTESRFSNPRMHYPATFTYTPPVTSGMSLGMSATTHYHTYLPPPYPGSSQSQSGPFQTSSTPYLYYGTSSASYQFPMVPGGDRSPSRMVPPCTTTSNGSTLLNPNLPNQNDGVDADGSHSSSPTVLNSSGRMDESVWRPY
compound,measurement,setting,value
COc1ccc2cc(C(=O)NCCN(C)C)oc2c1,Activity,[1],267%
same,Activity,Rattus norvegicus [2],Active
same,Activity,Rattus norvegicus [3],Active
same,Activity,Rattus norvegicus [4],Active
same,Activity,Rattus norvegicus [5],Active
same,Activity,Rattus norvegicus [6],Active
same,Activity,Danio rerio [7],Active
same,Activity,Danio rerio [8],Dose-dependent effect
same,Activity,Danio rerio [9],Active
CCOC(=O)c1cc2ccc(OC)cc2o1,Activity,[10],Non-Toxic
same,Activity,[11],Non-Toxic
same,Activity,[12],Non-Toxic
same,Activity,[13],Non-Toxic
same,Activity,[14],Non-Toxic
same,solubility,[15],Insoluble
same,solubility,[16],Insoluble
same,solubility,[17],Insoluble
same,solubility,[18],Soluble
same,solubility,[19],Soluble
same,solubility,[20],Soluble
same,Activity,Rattus norvegicus [2],Active
same,Activity,Rattus norvegicus [3],Active
same,Activity,Rattus norvegicus [4],Active
same,Activity,Rattus norvegicus [5],Active
same,Activity,Rattus norvegicus [6],Active
same,"Papp A→B at 2 h, 10 µM",[21],< 0.0247 nm/s
same,Activity,[22],373 Ω·cm²
same,Activity,[23],0.152%
same,Activity,[24],Non-Toxic
same,Activity,[25],Non-Toxic
same,Activity,[26],Toxic
same,Activity,[27],Toxic
same,Activity,[28],Toxic
same,Activity,[29],Toxic
same,Activity,[30],Toxic
same,Activity,[31],Non-Toxic
same,Activity,[32],Non-Toxic
same,Activity,[33],Non-Toxic
same,Activity,[34],Non-Toxic
O=C(c1ccc(OCCN2CCCCC2)cc1)c1c(-c2ccc(O)cc2)sc2cc(O)ccc12,Activity,Rattus norvegicus [35],Active
same,Activity,Rattus norvegicus [36],Active
same,Activity,Rattus norvegicus [37],Active
same,Activity,Rattus norvegicus [38],Active
same,Activity,Rattus norvegicus [39],Active
CC[C@H](C)C(=O)O[C@H]1C[C@@H](C)C=C2C=C[C@H](C)[C@H](CC[C@@H]3C[C@@H](O)CC(=O)O3)[C@H]21 [LOVASTATIN],Activity,[40],256%
same,Activity,MC3T3-E1,Toxic
